# Source: paper PMC9290801 (Journal of Clinical Pharmacology, 2021)
# Where two headings read alike, the source gives them in different places.
# How the values were obtained:
# [1] = Physicochemical parameters
# [2] = Blood-to-plasma ratio and plasma protein binding; format: in vitro ADME
# [3] = Madin-Darby Canine Kidney II permeability measurement; format: in vitro ADME; conditions: dog, MDCK
# [4] = PBPK model absorption/distribution input parameters; design: species or system human; conditions: Estimated based on observed Cmax and PK profile (Study NCT02093728)
# Outline: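 Minimal 4-compartment PBPK model in Simcyp v17 with first-order absorption and a single adjusting compartment (intercompartmental clearance 8 L/h, from a population PK model). Compartment volume was fitted to observed Cmax and profile from a healthy-volunteer trial: 10 × 10 virtual subjects aged 18–44 years given a single oral 25 mg dose.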
# CYP3A = CYP3A contribution to selumetinib clearance; design: species or system human
# CYP2C19 = CYP2C19 contribution to selumetinib clearance; design: species or system human
# P-glycoprotein (P-gp) = test: P-gp transport kinetics; format: in vitro ADME; conditions: not told
# Outline: (§1)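 Intestinal P-gp kinetics were estimated by the Troutman–Thakker approach, assuming one-site saturable Michaelis–Menten kinetics, with intrinsic clearance derived from Jmax and Km. The values were placed at the intestinal apical site (ADAM absorption, minimal PBPK) and at the hepatic canalicular site (full PBPK, tissue:plasma Kp 0.4).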
# P‐glycoprotein (P‐gp) = test: P-gp transport kinetics; format: in vitro ADME
# Outline: as §1
# [5] = cited from earlier work
# [6] = cited from earlier work; remark: listed apart in the source
# [7] = cited from earlier work; remark: listed apart in the source
# [8] = coadministration with rifampicin vs selumetinib alone; cited from earlier work
# [9] = single oral dose, healthy adult subjects; cited from earlier work
# [10] = adults with solid tumors; cited from earlier work
compound,measurement,setting,value
Cn1cnc2c(F)c(Nc3ccc(Br)cc3Cl)c(C(=O)NOCCO)cc21 [selumetinib],logP,[1],3.88
same,B:P (blood‐to‐plasma ratio),[2]; Report KPJ003,0.625
same,fraction unbound,[2]; plasma,0.016
same,Papp,[3],37.7 ×10⁻⁶ cm/s
same,Vsac (volume of single adjusting compartment),[4],1 L/kg
same,CYP3A CLint,"CYP3A; Retrograde from CLpo 19.6 L/h, fm 25%",0.568 µL/min/pmol
same,fm (fraction metabolized) by CYP3A,CYP3A; assigned according to DDI study with itraconazole,25%
same,CYP2C19 CLint,"CYP2C19; Retrograde from CLpo 19.6 L/h, fm 15%",3.335 µL/min/pmol
same,fm (fraction metabolized) by CYP2C19,CYP2C19; assigned according to DDI study with fluconazole,15%
same,Km,P-glycoprotein (P-gp),15.8 µM
same,maximal carrier‐mediated flux (Jmax),"P‐glycoprotein (P‐gp); estimated, one‐site Michaelis‐Menten saturable kinetics",9.9 pmol/min
same,P‐gp intrinsic clearance,P‐glycoprotein (P‐gp); from Jmax and Km,0.62 µL/min
same,observed exposure (AUC from time 0 to 12 hours),"[5]; SPRINT phase 2 cohort, 25 mg/m^2",2009 ng·h/mL
same,maximum tolerated dose,"[5]; pediatric SPRINT phase 1, twice daily",25 mg/m^2
same,terminal elimination half‐life,"[5]; pediatric patients, single oral dose",≈ 6 hours
same,fraction of absorption (Oral dose → First pass),[6]; oral dose,> 71%
same,dose eliminated as unchanged in urine,[6]; renal elimination,< 1 % of dose
same,Observed geomean AUC (CV%),[7]; 25 mg dose+fluconazole,1770 ng·h/mL
same,Observed geomean AUC (CV%),[7]; 25 mg dose+itraconazole,1760 ng·h/mL
same,Observed geomean AUC (CV%),"[7]; 25 mg single oral dose alone, healthy volunteers",1180 ng·h/mL
same,decrease in AUC,[8],51%
same,reduction in Cmax,[8],26%
same,absolute (oral) bioavailability,[9],62%
same,maximum tolerated dose,[10],75 mg
